Activity calls are given as the source filed them. No cut-off for these calls is given here.
What was measured:
[1] = Prodrug release in human HCT-116 cells assessed as increase in intracellular NO level at 100 uM measured after 2 hr by DAF-FM DA reagent based laser confocal scanning microscopy; settings: hct-116, 2 h
HL-60 = test: Antiproliferative activity against human HL60 cells harboring NRAS […] mutant assessed as inhibition of cell viability after 96 hrs by Celltiter-Glo assay; format: functional, cell-based; settings: HL-60, 96 h
MDA-MB-231 [2] = test: Antiproliferative activity against human MDA-MB-231 cells harboring KRAS G13D/BRAF G464V mutant assessed as inhibition of cell viability after 96 hrs by Celltiter-Glo assay; format: functional, cell-based; settings: MDA-MB-231, 96 h
A549 = test: Antiproliferative activity against human A549 cells harboring KRAS G12S mutant assessed as inhibition of cell viability after 96 hrs by Celltiter-Glo assay; format: functional, cell-based; settings: A549, 96 h
HCT-116 = test: Antiproliferative activity against human HCT116 cells harboring KRAS G13D mutant assessed as inhibition of cell viability after 96 hrs by Celltiter-Glo assay; format: functional, cell-based; settings: HCT-116, 96 h
[3] = Antiproliferative activity against human A375 cells harboring BRAF V600E mutant assessed as inhibition of cell viability after 96 hrs by Celltiter-Glo assay; format: functional, cell-based, A375/R; settings: A-375, 96 h
MDA-MB-231 [4] = test: Induction of apoptosis in human MDA-MB-231 cells assessed as early apoptotic cells at 1 uM incubated for 24 hrs by AnnexinV-FITC and propidium iodide staining based flow cytometry (reference value: 4.4%); format: functional
[5] = target: T1, Dual specificity mitogen-activated protein kinase kinase; MEK1/2 (Homo sapiens) (UniProt P36507+Q02750); test: Inhibition of MEK in human MDA-MB-231 cells assessed as reduction in ERK phosphorylation at 1 to 10 uM incubated for 2 hrs by Western blot analysis; format: cell-based; settings: dose 1-10 µM
T1 sequence (P36507 whole entry, looked up): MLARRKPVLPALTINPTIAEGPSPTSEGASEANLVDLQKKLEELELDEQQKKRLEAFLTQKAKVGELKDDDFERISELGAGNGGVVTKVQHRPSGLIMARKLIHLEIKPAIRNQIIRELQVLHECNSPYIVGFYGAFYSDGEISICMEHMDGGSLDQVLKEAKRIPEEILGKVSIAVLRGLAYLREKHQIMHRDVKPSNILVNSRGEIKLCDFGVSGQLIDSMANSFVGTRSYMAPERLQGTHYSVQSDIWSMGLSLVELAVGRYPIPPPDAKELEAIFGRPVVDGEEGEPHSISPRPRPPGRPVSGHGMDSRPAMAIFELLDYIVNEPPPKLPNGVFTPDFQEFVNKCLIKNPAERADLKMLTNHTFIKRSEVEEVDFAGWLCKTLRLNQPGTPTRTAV
T1 sequence (Q02750 whole entry, looked up): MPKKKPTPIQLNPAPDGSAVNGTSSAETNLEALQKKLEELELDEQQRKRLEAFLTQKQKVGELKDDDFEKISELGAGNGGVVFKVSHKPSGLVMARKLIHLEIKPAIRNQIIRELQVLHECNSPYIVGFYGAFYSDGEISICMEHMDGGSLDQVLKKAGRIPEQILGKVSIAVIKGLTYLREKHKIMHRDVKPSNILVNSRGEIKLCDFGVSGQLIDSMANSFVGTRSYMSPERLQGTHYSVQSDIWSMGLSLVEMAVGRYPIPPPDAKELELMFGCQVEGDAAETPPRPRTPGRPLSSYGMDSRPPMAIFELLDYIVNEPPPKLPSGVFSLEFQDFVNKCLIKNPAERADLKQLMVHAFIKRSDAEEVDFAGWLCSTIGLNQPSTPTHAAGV
Summary of the method: (§1)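 MDA-MB-231 in RPMI-1640 with 10% FBS. Dose series at 1, 3 and 10 µM for 2 h or 24 h; time course at 1 µM or 10 µM over several time points. RIPA lysates with protease/phosphatase inhibitors, equal protein on 4-20% SDS-PAGE, PVDF transfer, 5% milk block. Probed overnight at 4 °C for pMEK, MEK, pERK and ERK, then HRP secondary.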

MDA-MB-231 [6] = test: Induction of apoptosis in human MDA-MB-231 cells assessed as viable cells at 1 uM incubated for 24 hrs by AnnexinV-FITC and propidium iodide staining based flow cytometry (reference value: 90.962%); format: functional; settings: read-out: Activity
[7] = target: T1, Dual specificity mitogen-activated protein kinase kinase; MEK1/2 (Homo sapiens); test: Inhibition of MEK in human MDA-MB-231 cells assessed as reduction in ERK phosphorylation incubated for 2 hrs by Western blot analysis; format: cell-based; settings: dose 0.1-10 µM
MDA-MB-231 [8] = test: Induction of apoptosis in human MDA-MB-231 cells assessed as necrotic cells at 1 uM incubated for 24 hrs by AnnexinV-FITC and propidium iodide staining based flow cytometry (reference value: 1.084%); format: functional
[9] = target: T1, Dual specificity mitogen-activated protein kinase kinase; MEK1/2 (Homo sapiens); test: Inhibition of MEK in human MDA-MB-231 cells assessed as reduction in MEK phosphorylation at 1 uM by Western blot analysis; format: cell-based; settings: time 1-6 hrs, TDE = time-dependent effect
Summary of the method: as §1

MDA-MB-231 [10] = test: Induction of apoptosis in human MDA-MB-231 cells assessed as necrotic cells at 10 uM incubated for 24 hrs by AnnexinV-FITC and propidium iodide staining based flow cytometry (reference value: 1.084%); format: functional
[11] = target: T1, Dual specificity mitogen-activated protein kinase kinase; MEK1/2 (Homo sapiens); test: Inhibition of MEK in human MDA-MB-231 cells assessed as reduction in MEK phosphorylation at 1 uM incubated for <=1 hr by Western blot analysis; format: cell-based; settings: time hrs <=1
Summary of the method: as §1

L02 = test: Cytotoxicity against human HL7702 cells assessed as reduction in cell viability after 96 hrs by Celltiter-Glo assay; format: cell-based; settings: L02, 96 h
Summary of the method: (§2)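 Cells kept at 37 °C in humidified 5% CO2 with 10% FBS; Vero in DMEM, HL7702 in RPMI-1640. Compounds added to plated cells and incubated 96 h at 37 °C. Viability read by CellTiter-Glo reagent added directly to the wells. IC50 fitted from the readings.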

MDA-MB-231 [12] = test: Induction of apoptosis in human MDA-MB-231 cells assessed as viable cells at 10 uM incubated for 24 hrs by AnnexinV-FITC and propidium iodide staining based flow cytometry (reference value: 90.962%); format: functional; settings: read-out: Activity
[13] = target: T1, Dual specificity mitogen-activated protein kinase kinase; MEK1/2 (Homo sapiens); test: Inhibition of MEK in human MDA-MB-231 cells assessed as reduction in ERK phosphorylation at 1 uM by Western blot analysis; format: cell-based; settings: time 1-6 hrs, TDE = time-dependent effect
Summary of the method: as §1

MDA-MB-231 [14] = test: Induction of apoptosis in human MDA-MB-231 cells assessed as late apoptotic cells at 10 uM incubated for 24 hrs by AnnexinV-FITC and propidium iodide staining based flow cytometry (reference value: 3.54%); format: functional
[15] = target: T1, Dual specificity mitogen-activated protein kinase kinase; MEK1/2 (Homo sapiens); test: Inhibition of MEK in human MDA-MB-231 cells assessed as reduction in MEK phosphorylation at 1 to 10 uM incubated for 2 hrs by Western blot analysis; format: cell-based; settings: dose 1-10 µM
Summary of the method: as §1

[16] = target: T1, Dual specificity mitogen-activated protein kinase kinase; MEK1/2 (Homo sapiens); test: Inhibition of MEK in human MDA-MB-231 cells assessed as reduction in MEK phosphorylation incubated for 2 hrs by Western blot analysis; format: cell-based; settings: dose 0.1-10 µM
MDA-MB-231 [17] = test: Induction of apoptosis in human MDA-MB-231 cells assessed as early apoptotic cells at 10 uM incubated for 24 hrs by AnnexinV-FITC and propidium iodide staining based flow cytometry (reference value: 4.4%); format: functional
[18] = target: T1, Dual specificity mitogen-activated protein kinase kinase; MEK1/2 (Homo sapiens); test: Inhibition of MEK in human MDA-MB-231 cells assessed as reduction in ERK phosphorylation at 1 uM incubated for <=1 hr by Western blot analysis; format: cell-based; settings: time hrs <=1
Summary of the method: as §1

Vero = test: Cytotoxicity against African green monkey Vero cells assessed as reduction in cell viability after 96 hrs by Celltiter-Glo assay; format: cell-based; settings: Chlorocebus sabaeus
Summary of the method: as §2

MDA-MB-231 [19] = test: Induction of apoptosis in human MDA-MB-231 cells assessed as late apoptotic cells at 1 uM incubated for 24 hrs by AnnexinV-FITC and propidium iodide staining based flow cytometry (reference value: 3.54%); format: functional
[20] = target: T1, Dual specificity mitogen-activated protein kinase kinase; MEK1/2 (Homo sapiens); test: Inhibition of MEK in human A549 cells assessed as reduction in MEK phosphorylation at 10 uM incubated for 2 hrs by Western blot analysis; format: cell-based
Summary of the method: (§3)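 A549 cells in RPMI-1640 with 10% FBS, treated 2 h. Cells lysed in RIPA with protease/phosphatase inhibitors on ice for 20 min. Equal protein run on 4-20% SDS-PAGE and blotted to PVDF. Membranes blocked in 5% milk, then probed overnight at 4 °C with rabbit mAbs to pMEK, MEK, pERK and ERK, followed by HRP secondary. GAPDH used as loading control.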

[21] = target: T1, Dual specificity mitogen-activated protein kinase kinase; MEK1/2 (Homo sapiens); test: Inhibition of MEK in human A549 cells assessed as reduction in ERK phosphorylation at 1 uM incubated for 2 hrs by Western blot analysis; format: cell-based
Summary of the method: as §3

Row | Compound | Drug metabolism [1] | IC50 (HL-60) [nM] | IC50 (MDA-MB-231 [2]) [nM] | IC50 (A549) [nM] | IC50 (HCT-116) [nM] | IC50 [3] [nM] | further results
1 | Cc1c(Cc2cccc(NS(=O)(=O)NC(C)C)c2F)c(=O)oc2cc(OCCO)ccc12 | Metabolite_Notdetected | 140 | 2380 | > 5000 | 5090 | 150 | –
2 | Cc1c(Cc2cccc(NS(=O)(=O)NCCC#N)c2F)c(=O)oc2cc(OCCOc3no[n+]([O-])c3S(=O)(=O)c3ccccc3)ccc12 | Metabolite_Detected | 640 | 270 | 2610 | 760 | 660 | –
3 | CNS(=O)(=O)Nc1cccc(Cc2c(C)c3ccc(OCCCOc4no[n+]([O-])c4S(=O)(=O)c4ccccc4)cc3oc2=O)c1F | Metabolite_Detected | – | 34 | 1350 | 640 | – | Activity (MDA-MB-231 [4]): 22.6%; inhibition [5]: Active; viability at 1 µM (MDA-MB-231 [6]): 61.2%; inhibition [7]: Dose-dependent effect; Activity (MDA-MB-231 [8]): 8.443%; inhibition [9]: Tde; Activity (MDA-MB-231 [10]): 14.729%; inhibition [11]: Active; IC50 (L02): 5.62 µM; viability at 10 µM (MDA-MB-231 [12]): 53.7%; inhibition [13]: Tde; Activity (MDA-MB-231 [14]): 6.87%; inhibition [15]: Active; inhibition [16]: Dose-dependent effect; Activity (MDA-MB-231 [17]): 24.7%; inhibition [18]: Active; IC50 (Vero): 21.1 µM; Activity (MDA-MB-231 [19]): 7.65%
4 | Cc1c(Cc2cccc(NS(=O)(=O)NCC(F)(F)F)c2F)c(=O)oc2cc(OCCO)ccc12 | Metabolite_Notdetected | 780 | 7720 | > 5000 | 10300 | 930 | –
5 | CCNS(=O)(=O)Nc1cccc(Cc2c(C)c3ccc(OCCOc4no[n+]([O-])c4S(=O)(=O)c4ccccc4)cc3oc2=O)c1F | Metabolite_Detected | 290 | 180 | 2570 | 720 | 540 | –
6 | CNS(=O)(=O)Nc1nccc(Cc2c(C)c3ccc(Oc4ncccn4)cc3oc2=O)c1F [AVUTOMETINIB] | Metabolite_Notdetected | 6 | 170 | 1240 | 53 | 17 | Activity (MDA-MB-231 [4]): 8.45%; inhibition [5]: Active; viability at 1 µM (MDA-MB-231 [6]): 88.8%; inhibition [20]: Active; Activity (MDA-MB-231 [8]): 0.87%; Activity (MDA-MB-231 [10]): 0.57%; inhibition [21]: Active; IC50 (L02): 17.3 µM; viability at 10 µM (MDA-MB-231 [12]): 89.7%; Activity (MDA-MB-231 [14]): 2.37%; inhibition [15]: Active; Activity (MDA-MB-231 [17]): 7.32%; IC50 (Vero): > 50 µM; Activity (MDA-MB-231 [19]): 1.92%
7 | CNS(=O)(=O)Nc1cccc(Cc2c(C)c3ccc(OCCO)cc3oc2=O)c1F | Metabolite_Notdetected | 100 | 2190 | > 5000 | 3470 | 150 | –
8 | Cc1c(Cc2cccc(NS(=O)(=O)NCC(F)(F)F)c2F)c(=O)oc2cc(OCCOc3no[n+]([O-])c3S(=O)(=O)c3ccccc3)ccc12 | Metabolite_Detected | 270 | 130 | 2510 | 610 | 500 | –
9 | CC(=O)Nc1cccc(-n2c(=O)n(C3CC3)c(=O)c3c(Nc4ccc(I)cc4F)n(C)c(=O)c(C)c32)c1 [TRAMETINIB] | – | 3 | 18 | 460 | 19 | 2.4 | –
10 | CNS(=O)(=O)Nc1cccc(Cc2c(C)c3ccc(OCCCO)cc3oc2=O)c1F | Metabolite_Notdetected | – | 1900 | > 5000 | 5340 | – | –

— ChEMBL document CHEMBL4680253, “Hybrids of MEK inhibitor and NO donor as multitarget antitumor drugs” (Eur J Med Chem, 2020)
